Source: ChEMBL document CHEMBL4014350, “Alkoxyurea-Based Histone Deacetylase Inhibitors Increase Cisplatin Potency in Chemoresistant Cancer Cell Lines” (J Med Chem, 2017)
Active and inactive are the calls of the source. The calls are words filed in the database; no cut-off is given here.

Columns and labels:
[1] = biological target: T1, Histone deacetylase 1/6 (Homo sapiens) (UniProt Q13547+Q9UBN7); test: Inhibition of HDAC1/HDAC6 in human Cal27CisR cells assessed as potentiation of 3.16 uM cisplatin-induced cytotoxicity by measuring combination index at 1500 nM preincubated for 48 hrs followed by cisplatin treatment measured after 72 hrs by MTT assay
[2] = biological target: T1, Histone deacetylase 1/6 (Homo sapiens); test: Inhibition of HDAC1/HDAC6 in human Cal27CisR cells assessed as potentiation of 20 uM cisplatin-induced cytotoxicity by measuring combination index at 1500 nM preincubated for 48 hrs followed by cisplatin treatment measured after 72 hrs by MTT assay
CAL-27 [3] = test: Potentiation of cisplatin-induced apoptosis in human CAL27 cells at 1 uM preincubated for 48 hrs followed by cisplatin treatment for 6 hrs measured after 24 hrs by propidium iodide dye-based flow cytometry; type: functional, cell-based
CAL-27 [4] = test: Potentiation of 1 uM cisplatin-induced cytotoxicity against human CAL27 cells assessed as decrease in cell viability by measuring combination index at 900 uM preincubated for 48 hrs followed by cisplatin treatment measured after 72 hrs by MTT assay; type: functional
In short: (§1)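 HDAC inhibitor was added 48 h before cisplatin, then cells were exposed to cisplatin for 72 h and viability was read by MTT assay. Combination index was computed by the Chou–Talalay method: CI > 1 is antagonism, CI = 1 additive, CI < 0.9 synergism. Points with fraction affected below 0.20 were flagged.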

[5] = biological target: T1, Histone deacetylase 1/6 (Homo sapiens); test: Inhibition of HDAC1/HDAC6 in human Cal27CisR cells assessed as potentiation of 20 uM cisplatin-induced cytotoxicity by measuring combination index at 1000 nM preincubated for 48 hrs followed by cisplatin treatment measured after 72 hrs by MTT assay
Cal27CisR = test: Induction of apoptosis in human Cal27CisR cells at 0.5 uM for 48 hrs by propidium iodide dye-based flow cytometry; type: functional, cell-based
CAL-27 [6] = test: Potentiation of 0.316 uM cisplatin-induced cytotoxicity against human CAL27 cells assessed as decrease in cell viability measuring combination index at 2000 uM preincubated for 48 hrs followed by cisplatin treatment measured after 72 hrs by MTT assay; type: functional; conditions: in the assay text read “at 2000 nM” for “at 2000 uM”
In short: (§2)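 Cal27 and cisplatin-resistant Cal27CisR cells were preincubated with the HDAC inhibitor for 48 h, then given cisplatin in combination. Viability was read by MTT after 72 h. The combination index was computed by the Chou–Talalay method: CI > 1 is antagonism, CI = 1 is additive, and CI < 0.9 is synergism. Points with fraction affected below 0.20 were flagged.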

[7] = biological target: T1, Histone deacetylase 1/6 (Homo sapiens); test: Inhibition of HDAC1/HDAC6 in human Cal27CisR cells assessed as potentiation of 5 uM cisplatin-induced cytotoxicity by measuring combination index at 2000 uM preincubated for 48 hrs followed by cisplatin treatment measured after 72 hrs by MTT assay; type: cell-based
In short: as §2

[8] = biological target: T1, Histone deacetylase 1/6 (Homo sapiens); test: Inhibition of HDAC1/HDAC6 in human Cal27CisR cells assessed as potentiation of 5 uM cisplatin-induced cytotoxicity by measuring combination index at 900 uM preincubated for 48 hrs followed by cisplatin treatment measured after 72 hrs by MTT assay; type: cell-based
In short: as §2

CAL-27 [9] = test: Potentiation of 2 uM cisplatin-induced cytotoxicity against human CAL27 cells assessed as decrease in cell viability by measuring combination index at 900 uM preincubated for 48 hrs followed by cisplatin treatment measured after 72 hrs by MTT assay; type: functional; conditions: in the assay text read “at 900 nM” for “at 900 uM”
In short: as §1

[10] = biological target: T1, Histone deacetylase 1/6 (Homo sapiens); test: Inhibition of HDAC1/HDAC6 in human Cal27CisR cells assessed as potentiation of 1 uM cisplatin-induced cytotoxicity by measuring combination index at 900 uM preincubated for 48 hrs followed by cisplatin treatment measured after 72 hrs by MTT assay; type: cell-based
In short: (§3)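 Cal27CisR cells preincubated 48 h with the HDAC inhibitor, then exposed to cisplatin for 72 h. Viability read by MTT. Combination index calculated by the Chou–Talalay method: CI > 1 antagonism, CI = 1 additive, CI < 0.9 synergism. Points with fraction affected below 0.20 are flagged. Values are the mean of three experiments.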

CAL-27 [11] = test: Potentiation of 1 uM cisplatin-induced cytotoxicity against human CAL27 cells assessed as decrease in cell viability by measuring combination index at 1500 uM preincubated for 48 hrs followed by cisplatin treatment measured after 72 hrs by MTT assay; type: functional; conditions: in the assay text read “at 1500 nM” for “at 1500 uM”
In short: as §2

CAL-27 [12] = test: Potentiation of 0.5 uM cisplatin-induced cytotoxicity against human CAL27 cells assessed as decrease in cell viability by measuring combination index at 900 uM preincubated for 48 hrs followed by cisplatin treatment measured after 72 hrs by MTT assay; type: functional
In short: as §2

CAL-27 [13] = test: Potentiation of 0.316 uM cisplatin-induced cytotoxicity against human CAL27 cells assessed as decrease in cell viability by measuring combination index at 1500 uM preincubated for 48 hrs followed by cisplatin treatment measured after 72 hrs by MTT assay; type: functional; conditions: in the assay text read “at 1500 nM” for “at 1500 uM”
In short: as §2

[14] = biological target: T1, Histone deacetylase 1/6 (Homo sapiens); test: Inhibition of HDAC1/HDAC6 in human Cal27CisR cells assessed as potentiation of cisplatin-induced apoptosis at 1 uM preincubated for 48 hrs followed by cisplatin treatment for 6 hrs measured after 24 hrs by propidium iodide dye-based flow cytometry (reference value: 20.3%); type: cell-based; parameters: scale not given: the % may be the effect or the level left
CAL-27 [15] = test: Potentiation of 0.316 uM cisplatin-induced cytotoxicity against human CAL27 cells assessed as decrease in cell viability by measuring combination index at 700 nM preincubated for 48 hrs followed by cisplatin treatment measured after 72 hrs by MTT assay
[16] = biological target: T1, Histone deacetylase 1/6 (Homo sapiens); test: Inhibition of HDAC1/HDAC6 in human Cal27CisR cells assessed as potentiation of 1 uM cisplatin-induced cytotoxicity by measuring combination index at 1000 uM preincubated for 48 hrs followed by cisplatin treatment measured after 72 hrs by MTT assay; type: cell-based
In short: as §3

CAL-27 [17] = test: Potentiation of 1 uM cisplatin-induced cytotoxicity against human CAL27 cells assessed as decrease in cell viability by measuring combination index at 1000 uM preincubated for 48 hrs followed by cisplatin treatment measured after 72 hrs by MTT assay; type: functional; conditions: in the assay text read “at 1000 nM” for “at 1000 uM”
In short: as §2

CAL-27 [18] = test: Potentiation of 5 uM cisplatin-induced cytotoxicity against human CAL27 cells assessed as decrease in cell viability by measuring combination index at 1500 uM preincubated for 48 hrs followed by cisplatin treatment measured after 72 hrs by MTT assay; type: functional; conditions: in the assay text read “at 1500 nM” for “at 1500 uM”
In short: as §1

CAL-27 [19] = test: Potentiation of cisplatin-induced apoptosis in human CAL27 cells at 0.5 uM preincubated for 48 hrs followed by cisplatin treatment for 6 hrs measured after 24 hrs by propidium iodide dye-based flow cytometry (reference value: 21.8%); type: functional
CAL-27 [20] = test: Potentiation of 2 uM cisplatin-induced cytotoxicity against human CAL27 cells assessed as decrease in cell viability by measuring combination index at 100 uM preincubated for 48 hrs followed by cisplatin treatment measured after 72 hrs by MTT assay; type: functional; conditions: in the assay text read “at 100 nM” for “at 100 uM”
In short: as §1

T1 sequence (Q13547 whole entry, looked up): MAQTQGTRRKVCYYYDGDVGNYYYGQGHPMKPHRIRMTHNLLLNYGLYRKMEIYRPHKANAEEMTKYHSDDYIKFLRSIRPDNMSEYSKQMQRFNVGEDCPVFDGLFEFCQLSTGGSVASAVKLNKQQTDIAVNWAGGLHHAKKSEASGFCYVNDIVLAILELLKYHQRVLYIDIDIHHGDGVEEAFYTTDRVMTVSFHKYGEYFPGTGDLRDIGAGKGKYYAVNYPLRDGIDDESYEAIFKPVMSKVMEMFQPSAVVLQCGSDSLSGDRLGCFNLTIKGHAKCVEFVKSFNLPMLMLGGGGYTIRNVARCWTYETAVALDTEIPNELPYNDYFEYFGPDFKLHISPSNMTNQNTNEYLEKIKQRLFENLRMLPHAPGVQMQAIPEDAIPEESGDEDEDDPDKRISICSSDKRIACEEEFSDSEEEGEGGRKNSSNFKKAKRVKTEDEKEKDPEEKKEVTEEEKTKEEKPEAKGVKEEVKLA
T1 sequence (Q9UBN7 whole entry, looked up): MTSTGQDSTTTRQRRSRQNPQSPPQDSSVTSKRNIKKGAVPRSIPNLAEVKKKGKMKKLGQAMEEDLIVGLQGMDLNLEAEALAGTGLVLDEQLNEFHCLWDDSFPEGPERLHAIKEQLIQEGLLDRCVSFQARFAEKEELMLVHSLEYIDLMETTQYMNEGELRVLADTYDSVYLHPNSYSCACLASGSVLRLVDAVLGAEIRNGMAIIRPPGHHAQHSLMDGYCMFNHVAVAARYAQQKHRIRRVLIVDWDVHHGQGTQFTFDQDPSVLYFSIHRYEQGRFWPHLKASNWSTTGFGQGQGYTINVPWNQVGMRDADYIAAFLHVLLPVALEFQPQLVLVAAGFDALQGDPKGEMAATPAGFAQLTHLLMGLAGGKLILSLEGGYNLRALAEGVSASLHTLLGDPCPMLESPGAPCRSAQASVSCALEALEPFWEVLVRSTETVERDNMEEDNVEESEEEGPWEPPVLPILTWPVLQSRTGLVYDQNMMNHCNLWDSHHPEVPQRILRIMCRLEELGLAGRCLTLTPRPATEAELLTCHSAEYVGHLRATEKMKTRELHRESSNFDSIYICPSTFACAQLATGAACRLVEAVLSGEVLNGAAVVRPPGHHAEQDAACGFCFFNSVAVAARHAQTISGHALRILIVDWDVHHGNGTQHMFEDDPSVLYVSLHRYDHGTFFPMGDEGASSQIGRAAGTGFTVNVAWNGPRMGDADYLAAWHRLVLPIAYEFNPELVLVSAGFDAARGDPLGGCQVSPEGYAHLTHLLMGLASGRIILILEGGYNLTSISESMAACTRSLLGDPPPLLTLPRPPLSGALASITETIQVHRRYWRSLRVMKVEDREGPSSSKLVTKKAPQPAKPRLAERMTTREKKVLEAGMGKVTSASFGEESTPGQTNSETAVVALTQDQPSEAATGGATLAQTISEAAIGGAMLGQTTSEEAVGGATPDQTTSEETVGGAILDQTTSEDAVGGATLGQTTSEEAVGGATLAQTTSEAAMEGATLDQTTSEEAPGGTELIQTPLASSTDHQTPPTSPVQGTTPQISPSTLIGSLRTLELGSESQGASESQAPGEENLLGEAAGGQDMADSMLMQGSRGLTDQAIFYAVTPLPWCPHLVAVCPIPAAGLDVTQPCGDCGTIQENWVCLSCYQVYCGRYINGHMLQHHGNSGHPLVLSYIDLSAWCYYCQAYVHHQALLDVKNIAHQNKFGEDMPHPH

For COc1cc(NC(=O)NOCCCCCC(=O)NO)c2ncccc2c1, the CI [1] was 0.52, the CI [2] was 0.62 and the Activity (CAL-27 [3]) was “Active”. The CI (CAL-27 [4]) was 0.54, the CI [5] was 0.48 and the Activity (Cal27CisR) was “inactive”. For the same molecule, the CI (CAL-27 [6]) was 0.92, the CI [7] was 0.59 and the CI [8] was 0.52. The CI (CAL-27 [9]) was 0.4, the CI [10] was less than 0.2 and the CI (CAL-27 [11]) was 0.64. The CI (CAL-27 [12]) was 0.6, the CI (CAL-27 [13]) was 0.82 and the Activity [14] was 56.3%. It also gave a CI (CAL-27 [15]) of less than 0.2, a CI [16] of 0.85 and a CI (CAL-27 [17]) of 0.5. It also gave a CI (CAL-27 [18]) of 0.55.
COc1cc(NC(=O)NOCCCCCC(=O)NO)c2nc(OC)cc(C)c2c1 was tested, and the Activity (CAL-27 [19]) was 33.3% and the CI (CAL-27 [20]) was 0.31.
